pIC50: −log10 of the molar value. Activity calls are given as the source filed them. The calls are words filed in the database; no cut-off is given here.
Legend:
[1] = biological target: Macrophage-stimulating protein receptor (Homo sapiens, UniProt Q04912); test: Inhibition of MST1R (unknown origin)
[2] = Effect on Hexb gene expression in wild type mouse hippocampus at 1200 ppm administered as rodent chow starting from 1.5 months and measured after 7 months by RNA-Seq analysis (reference value: 42.233 to 43.921 RPKM); assay type: functional; conditions: route po, time 5.5 months, 4015 h
[3] = Drug concentration in wildtype mouse plasma at 1200 ppm administered as rodent chow for 10 to 24 weeks; assay type: ADME, cell-free; conditions: po, time 10-24 weeks
In short: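 WT or 5xFAD mice were started at 1.5 months of age on PLX5622 formulated at 1200 ppm in AIN-76A chow, with control chow as comparison. Feeding ran for 10 or 24 weeks. Terminal plasma and brain drug levels were then measured. Groups were sex-balanced and compared by two-tailed independent t-test.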

[4] = biological target: T1, Macrophage colony-stimulating factor 1 receptor (Mus musculus) (UniProt P09581); test: In vivo inhibition of CSF1R in wildtype mouse assessed as microglial elimination in thalamus at 1200 ppm administered as rodent chow for 10 weeks by […] based confocal microscopic analysis; assay type: functional; conditions: route po
T1 sequence (whole entry): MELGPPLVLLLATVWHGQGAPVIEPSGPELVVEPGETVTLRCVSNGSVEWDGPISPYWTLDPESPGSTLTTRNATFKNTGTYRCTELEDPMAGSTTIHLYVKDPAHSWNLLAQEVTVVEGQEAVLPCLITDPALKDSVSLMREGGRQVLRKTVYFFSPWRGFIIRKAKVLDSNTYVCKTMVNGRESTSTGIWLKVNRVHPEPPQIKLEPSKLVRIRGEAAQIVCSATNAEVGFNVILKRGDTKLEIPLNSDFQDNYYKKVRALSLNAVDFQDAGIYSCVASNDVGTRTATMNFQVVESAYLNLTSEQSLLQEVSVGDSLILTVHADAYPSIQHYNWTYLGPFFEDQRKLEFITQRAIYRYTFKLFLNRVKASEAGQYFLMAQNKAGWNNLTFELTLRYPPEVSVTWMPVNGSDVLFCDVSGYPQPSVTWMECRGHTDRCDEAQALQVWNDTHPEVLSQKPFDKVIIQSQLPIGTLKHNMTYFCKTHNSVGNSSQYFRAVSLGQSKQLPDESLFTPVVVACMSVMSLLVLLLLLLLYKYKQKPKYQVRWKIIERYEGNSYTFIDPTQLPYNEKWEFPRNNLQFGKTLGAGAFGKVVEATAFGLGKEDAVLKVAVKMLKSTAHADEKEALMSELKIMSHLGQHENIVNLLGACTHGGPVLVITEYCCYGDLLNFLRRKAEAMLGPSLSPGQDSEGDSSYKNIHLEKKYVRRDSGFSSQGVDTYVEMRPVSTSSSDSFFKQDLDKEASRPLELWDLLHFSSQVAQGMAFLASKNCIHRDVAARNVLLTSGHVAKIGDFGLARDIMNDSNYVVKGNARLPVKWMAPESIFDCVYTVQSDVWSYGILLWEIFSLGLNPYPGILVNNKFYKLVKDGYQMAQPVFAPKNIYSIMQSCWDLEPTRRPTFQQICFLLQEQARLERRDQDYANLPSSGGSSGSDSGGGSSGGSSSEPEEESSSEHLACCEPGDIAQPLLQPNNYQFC

[5] = Effect on C1qa gene expression in wild type mouse hippocampus at 1200 ppm administered as rodent chow starting from 1.5 months and measured after 7 months by RNA-Seq analysis (reference value: 17.148 to 23.051 RPKM); assay type: functional; conditions: route po, time 5.5 months, 4015 h
In short: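 WT and 5xFAD mice were treated with 1200 ppm PLX5622 chow or control chow from 1.5 to 7 months of age. Brains were microdissected into cortex, hippocampus and thalamus, and RNA was extracted from tissue powder. Whole-transcriptome RNA-Seq libraries were sequenced, with n = 4 per group per region (48 samples).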

[6] = Drug concentration in 5XFAD mouse brain at 1200 ppm administered as rodent chow for 180 days; assay type: ADME, tissue-based; conditions: route po, time 180 day, read-out: Ct
[7] = Toxicity in wildtype mouse assessed as number of triads at 1200 ppm administered as rodent chow for 10 to 24 weeks by Y-maze test (reference value: 4 to 9); conditions: in vivo, po, time 10-24 weeks
[8] = biological target: Tyrosine-protein kinase FRK (Homo sapiens, UniProt P42685); test: Inhibition of FRK (unknown origin)
[9] = Prevention of Nrg3 gene downregulation in 5XFAD mouse hippocampus assessed as percent change in Reads Per kilo base per Million mapped reads at 1200 ppm administered as rodent chow starting from 1.5 months and measured after 7 months by RNA-Seq analysis (reference value: 52.623 to 75.016 %); assay type: functional; conditions: route po, time 5.5 months, 4015 h
[10] = biological target: Homeodomain-interacting protein kinase 1 (Homo sapiens, UniProt Q86Z02); test: Inhibition of HIPK1 (unknown origin)
[11] = Toxicity in wildtype mouse assessed as time to locate platform at 1200 ppm administered as rodent chow for 10 to 24 weeks by Morris water maze test (reference value: 3.195 to 56.218 sec); conditions: in vivo, po, time 10-24 weeks
Mus musculus [12] = test: Effect on APP processing pathway in wildtype mouse assessed as PS1 protein signal intensity in cortex at 1200 ppm administered as rodent starting from 1.5 months and measured after 7 months (reference value: 78.906 to 243.681 %); assay type: functional; conditions: route po, time 5.5 months, 4015 h
Mus musculus [13] = test: Antialzheimer activity in 5XFAD mouse assessed as average diameter of claudin-5 blood vessels in Thio-S negative thalamus at 1200 ppm administered as rodent chow starting from 1.5 months and measured after 4 months by immunolabeling analysis; assay type: functional; conditions: route po, time 2.5 months, 1825 h
[14] = biological target: Serine/threonine-protein kinase PAK 6 (Homo sapiens, UniProt Q9NQU5); test: Inhibition of PAK6 (unknown origin)
Mus musculus [15] = test: Antialzheimer activity in 5XFAD mouse assessed as microglial elimination in cortex at 1200 ppm administered as rodent chow for 10 weeks by Thio-S staining based confocal microscopic analysis relative to control; assay type: functional; conditions: route po
In short: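 1.5-month-old 5xFAD mice fed 1200 ppm PLX5622 chow for 10 weeks; free-floating sections stained with Thio-S and immunolabeled for IBA1 (5% normal serum/0.2% Triton X-100 block, 60 min); confocal imaging of cortex and thalamus to assess remaining microglia.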

[16] = biological target: Casein kinase II subunit alpha' (Homo sapiens, UniProt P19784); test: Inhibition of CSNK2A2 (unknown origin)
Mus musculus [17] = test: Prevention of Dlgap1 gene downregulation in 5XFAD mouse hippocampus at 1200 ppm administered as rodent chow starting from 1.5 months and measured after 7 months by Nanostring analysis; assay type: functional, tissue-based; conditions: route po, time 5.5 months
[18] = biological target: Serine/threonine-protein kinase N1 (Homo sapiens, UniProt Q16512); test: Inhibition of PKN1 (unknown origin)
[19] = Effect on Cst7 gene expression in wild type mouse hippocampus at 1200 ppm administered as rodent chow starting from 1.5 months and measured after 7 months by RNA-Seq analysis (reference value: 0.079 to 0.447 RPKM); assay type: functional; conditions: route po, time 5.5 months, 4015 h
[20] = biological target: T1, Macrophage colony-stimulating factor 1 receptor (Mus musculus); test: In vivo inhibition of CSF1R in wildtype mouse assessed as microglial numbers by measuring number of Iba positive cells per FOV in […] cortex at 75 ppm administered as rodent chow starting from 1.5 months and measured after 5 months by immunolabeling based confocal microscopic analysis (reference value: 200 to 275); assay type: functional; conditions: route po, time 3.5 months

Macrophage-stimulating protein receptor, sequence (Q04912 25-304 limits assumed): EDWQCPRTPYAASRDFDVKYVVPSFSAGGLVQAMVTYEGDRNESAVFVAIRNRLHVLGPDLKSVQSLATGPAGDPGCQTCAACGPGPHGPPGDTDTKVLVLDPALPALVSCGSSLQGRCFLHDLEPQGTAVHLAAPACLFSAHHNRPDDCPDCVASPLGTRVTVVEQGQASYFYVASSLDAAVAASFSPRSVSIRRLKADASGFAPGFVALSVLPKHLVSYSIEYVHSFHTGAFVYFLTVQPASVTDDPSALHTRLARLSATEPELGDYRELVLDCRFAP
Macrophage-stimulating protein receptor, sequence (Q04912 310-1400 limits assumed): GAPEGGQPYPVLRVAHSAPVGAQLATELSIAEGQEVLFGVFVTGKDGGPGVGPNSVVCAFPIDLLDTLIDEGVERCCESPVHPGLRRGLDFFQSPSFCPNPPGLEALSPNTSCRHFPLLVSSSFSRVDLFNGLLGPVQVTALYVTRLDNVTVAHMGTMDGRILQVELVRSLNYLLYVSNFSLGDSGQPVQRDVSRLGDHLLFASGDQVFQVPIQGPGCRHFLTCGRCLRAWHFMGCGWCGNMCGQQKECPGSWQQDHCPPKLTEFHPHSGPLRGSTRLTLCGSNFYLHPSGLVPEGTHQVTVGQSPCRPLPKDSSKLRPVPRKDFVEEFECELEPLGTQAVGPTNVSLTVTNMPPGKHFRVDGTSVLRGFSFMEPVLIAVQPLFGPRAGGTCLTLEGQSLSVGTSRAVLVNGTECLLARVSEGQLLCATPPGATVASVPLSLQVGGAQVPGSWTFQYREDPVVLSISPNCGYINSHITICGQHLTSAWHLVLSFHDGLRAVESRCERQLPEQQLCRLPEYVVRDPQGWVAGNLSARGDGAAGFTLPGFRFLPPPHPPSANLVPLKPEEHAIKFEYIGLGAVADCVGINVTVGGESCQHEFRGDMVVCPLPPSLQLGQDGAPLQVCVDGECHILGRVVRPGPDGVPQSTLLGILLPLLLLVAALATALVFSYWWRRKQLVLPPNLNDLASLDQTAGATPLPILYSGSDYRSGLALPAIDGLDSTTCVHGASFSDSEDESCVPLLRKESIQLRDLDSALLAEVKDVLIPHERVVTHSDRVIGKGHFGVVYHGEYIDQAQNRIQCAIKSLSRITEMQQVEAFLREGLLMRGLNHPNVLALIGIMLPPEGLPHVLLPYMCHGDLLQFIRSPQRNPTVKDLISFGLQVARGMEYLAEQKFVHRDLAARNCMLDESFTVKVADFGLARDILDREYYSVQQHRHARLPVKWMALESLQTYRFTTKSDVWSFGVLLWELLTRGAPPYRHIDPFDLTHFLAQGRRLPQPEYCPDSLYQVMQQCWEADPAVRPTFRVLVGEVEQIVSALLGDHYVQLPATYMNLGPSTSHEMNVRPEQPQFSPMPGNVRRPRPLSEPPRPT
Tyrosine-protein kinase FRK, sequence (P42685 whole entry): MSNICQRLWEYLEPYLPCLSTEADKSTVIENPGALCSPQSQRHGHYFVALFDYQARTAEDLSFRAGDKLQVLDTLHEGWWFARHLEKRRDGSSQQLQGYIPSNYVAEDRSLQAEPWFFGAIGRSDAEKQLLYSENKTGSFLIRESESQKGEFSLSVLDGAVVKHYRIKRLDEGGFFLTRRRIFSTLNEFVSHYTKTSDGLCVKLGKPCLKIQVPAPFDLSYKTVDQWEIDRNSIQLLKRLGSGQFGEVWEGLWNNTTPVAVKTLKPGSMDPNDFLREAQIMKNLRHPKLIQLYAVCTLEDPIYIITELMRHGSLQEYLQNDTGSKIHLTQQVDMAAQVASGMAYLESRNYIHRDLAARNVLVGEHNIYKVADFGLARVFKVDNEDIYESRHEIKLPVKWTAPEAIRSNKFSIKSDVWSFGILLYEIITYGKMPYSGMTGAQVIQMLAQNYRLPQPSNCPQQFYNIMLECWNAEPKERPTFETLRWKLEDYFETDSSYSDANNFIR
Serine/threonine-protein kinase PAK 6, sequence (Q9NQU5 whole entry): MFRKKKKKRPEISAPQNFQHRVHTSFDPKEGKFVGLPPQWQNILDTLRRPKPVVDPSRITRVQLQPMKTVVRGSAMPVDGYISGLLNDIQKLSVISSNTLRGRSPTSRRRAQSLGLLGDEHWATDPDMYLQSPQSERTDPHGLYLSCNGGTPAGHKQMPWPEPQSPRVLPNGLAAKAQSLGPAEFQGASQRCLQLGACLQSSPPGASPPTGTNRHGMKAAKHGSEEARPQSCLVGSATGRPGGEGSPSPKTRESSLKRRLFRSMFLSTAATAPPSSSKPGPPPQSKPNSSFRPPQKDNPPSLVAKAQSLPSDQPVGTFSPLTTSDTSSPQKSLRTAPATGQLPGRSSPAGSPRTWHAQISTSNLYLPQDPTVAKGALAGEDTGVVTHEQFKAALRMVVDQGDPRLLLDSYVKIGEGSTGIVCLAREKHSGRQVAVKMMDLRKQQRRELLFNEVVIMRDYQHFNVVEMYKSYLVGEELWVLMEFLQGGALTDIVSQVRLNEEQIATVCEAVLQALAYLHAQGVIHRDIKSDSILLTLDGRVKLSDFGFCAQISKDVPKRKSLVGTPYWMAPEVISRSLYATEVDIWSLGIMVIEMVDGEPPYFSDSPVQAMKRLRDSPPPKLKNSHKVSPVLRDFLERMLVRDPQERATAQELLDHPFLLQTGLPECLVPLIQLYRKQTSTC
Serine/threonine-protein kinase N1, sequence (Q16512 whole entry): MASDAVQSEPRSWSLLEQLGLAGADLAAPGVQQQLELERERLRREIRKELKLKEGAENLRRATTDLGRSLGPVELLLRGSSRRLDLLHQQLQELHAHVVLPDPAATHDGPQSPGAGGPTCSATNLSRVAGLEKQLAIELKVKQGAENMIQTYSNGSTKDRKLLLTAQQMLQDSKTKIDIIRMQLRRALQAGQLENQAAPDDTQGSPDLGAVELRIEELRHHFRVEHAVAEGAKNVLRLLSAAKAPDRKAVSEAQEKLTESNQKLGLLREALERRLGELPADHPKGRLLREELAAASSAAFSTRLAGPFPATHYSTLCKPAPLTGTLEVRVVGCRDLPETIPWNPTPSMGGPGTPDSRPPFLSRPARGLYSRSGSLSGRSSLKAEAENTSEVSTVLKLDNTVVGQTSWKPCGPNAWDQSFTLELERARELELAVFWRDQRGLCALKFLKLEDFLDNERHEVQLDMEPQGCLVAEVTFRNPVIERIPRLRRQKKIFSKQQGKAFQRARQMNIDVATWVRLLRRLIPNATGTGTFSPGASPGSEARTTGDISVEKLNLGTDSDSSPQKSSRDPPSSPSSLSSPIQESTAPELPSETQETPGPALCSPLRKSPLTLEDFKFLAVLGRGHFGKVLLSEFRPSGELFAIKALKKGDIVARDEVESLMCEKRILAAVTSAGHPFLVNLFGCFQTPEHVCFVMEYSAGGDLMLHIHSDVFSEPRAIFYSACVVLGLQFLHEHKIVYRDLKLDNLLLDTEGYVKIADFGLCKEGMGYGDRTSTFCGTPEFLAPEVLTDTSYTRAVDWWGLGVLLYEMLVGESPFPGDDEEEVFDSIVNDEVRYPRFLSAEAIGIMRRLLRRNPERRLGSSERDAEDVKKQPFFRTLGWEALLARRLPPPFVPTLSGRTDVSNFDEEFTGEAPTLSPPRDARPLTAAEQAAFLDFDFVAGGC
Homeodomain-interacting protein kinase 1, sequence (Q86Z02 whole entry): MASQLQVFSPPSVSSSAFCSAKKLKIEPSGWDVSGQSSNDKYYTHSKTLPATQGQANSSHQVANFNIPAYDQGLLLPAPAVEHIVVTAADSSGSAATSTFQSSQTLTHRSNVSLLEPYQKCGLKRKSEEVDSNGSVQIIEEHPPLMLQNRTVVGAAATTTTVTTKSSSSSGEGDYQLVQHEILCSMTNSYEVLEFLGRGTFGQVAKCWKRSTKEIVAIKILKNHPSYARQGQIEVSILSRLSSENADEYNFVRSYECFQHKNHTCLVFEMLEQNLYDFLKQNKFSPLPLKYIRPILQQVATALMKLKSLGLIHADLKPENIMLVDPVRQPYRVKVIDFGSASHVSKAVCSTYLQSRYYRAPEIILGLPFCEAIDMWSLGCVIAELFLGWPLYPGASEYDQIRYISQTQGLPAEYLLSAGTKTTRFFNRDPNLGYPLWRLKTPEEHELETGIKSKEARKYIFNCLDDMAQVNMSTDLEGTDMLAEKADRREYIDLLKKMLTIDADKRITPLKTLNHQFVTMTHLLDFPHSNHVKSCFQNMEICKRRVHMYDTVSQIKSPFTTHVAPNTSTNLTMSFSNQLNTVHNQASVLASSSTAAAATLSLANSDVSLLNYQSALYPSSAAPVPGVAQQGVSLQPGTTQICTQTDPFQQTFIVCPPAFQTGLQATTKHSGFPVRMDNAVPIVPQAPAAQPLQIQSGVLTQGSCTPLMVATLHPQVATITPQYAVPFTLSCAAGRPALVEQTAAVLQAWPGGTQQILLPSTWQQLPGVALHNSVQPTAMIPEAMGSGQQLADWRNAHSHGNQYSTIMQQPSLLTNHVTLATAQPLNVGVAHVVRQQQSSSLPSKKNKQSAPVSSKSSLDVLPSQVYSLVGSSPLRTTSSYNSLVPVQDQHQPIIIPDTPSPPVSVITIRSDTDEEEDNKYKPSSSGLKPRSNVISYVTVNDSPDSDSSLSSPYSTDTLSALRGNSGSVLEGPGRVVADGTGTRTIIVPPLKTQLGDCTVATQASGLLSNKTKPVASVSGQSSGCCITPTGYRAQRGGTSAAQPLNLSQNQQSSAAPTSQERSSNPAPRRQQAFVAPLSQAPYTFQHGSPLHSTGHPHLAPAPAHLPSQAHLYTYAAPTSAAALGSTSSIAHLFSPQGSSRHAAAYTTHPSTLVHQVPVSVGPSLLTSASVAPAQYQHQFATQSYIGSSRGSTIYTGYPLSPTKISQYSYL
Casein kinase II subunit alpha', sequence (P19784 whole entry): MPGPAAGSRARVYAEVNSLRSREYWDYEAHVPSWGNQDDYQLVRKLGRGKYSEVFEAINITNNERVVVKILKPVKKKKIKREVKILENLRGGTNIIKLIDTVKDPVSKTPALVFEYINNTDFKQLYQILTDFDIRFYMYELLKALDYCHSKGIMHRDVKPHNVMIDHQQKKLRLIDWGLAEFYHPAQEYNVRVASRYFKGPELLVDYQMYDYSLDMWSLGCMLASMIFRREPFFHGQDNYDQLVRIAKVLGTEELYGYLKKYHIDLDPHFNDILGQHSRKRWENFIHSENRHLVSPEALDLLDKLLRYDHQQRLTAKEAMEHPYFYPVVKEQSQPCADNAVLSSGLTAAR

Structure (SMILES) | pIC50 [1] | Activity [2] | concentration [3] | inhibition [4] | Activity [5] | concentration at 4320 h [6] | Activity [7] | pIC50 [8] | Activity [9] | pIC50 [10] | Time [11] | Activity (Mus musculus [12]) | Activity (Mus musculus [13]) | pIC50 [14] | Activity (Mus musculus [15]) | pIC50 [16] | Activity (Mus musculus [17]) | pIC50 [18] | Activity [19] | Activity [20]
COc1ncc(F)cc1CNc1ccc(Cc2c[nH]c3ncc(C)cc23)c(F)n1 [PLX-5622] | < 6.00 | 10.009 RPKM | 17.8 µM | inactive | 0.17 RPKM | 2390 ng/mL | 3 | < 6.00 | 86.32% | < 6.00 | 6.755 s | 99.34% | 1.854 um | < 6.00 | >99% | < 6.00 | Active | < 6.00 | 0 RPKM | –
FC(F)(F)c1ccc(CNc2ccc(Cc3c[nH]c4ncc(Cl)cc34)cn2)cn1 [PEXIDARTINIB] | – | – | – | – | – | – | – | – | – | – | – | – | – | – | – | – | – | – | – | 162
